Laboratory results: ChEMBL document CHEMBL1135466, “Potent antimalarial febrifugine analogues against the plasmodium malaria parasite” (J Med Chem, 2002)

Tests used:
[1] = In vitro antimalarial activity against the Plasmodium falciparum FCR3; format: functional
FM3A [2] = experiment: Selectivity ratio of cytotoxicity against FM3A cells to antimalarial activity against Plasmodium falciparum FCR3; format: functional, Mus musculus
FM3A [3] = experiment: In vitro cytotoxicity against mouse mammary FM3A cells; format: cell-based
Plasmodium berghei [4] = experiment: (§1) In vivo antimalarial activity against Plasmodium berghei infected mice (Mus musculus); format: functional
In short: (§2)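 Infected mice were dosed, and activity is reported as the doses giving 50% and 90% effect (ED50 and ED90), in µmol/kg.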

Plasmodium berghei [5] = experiment: as §1; format: functional; in short: as §2; remark: listed apart in the source

Structure (SMILES)	EC50 [1]	Selectivity (FM3A [2])	EC50 (FM3A [3])	ED50 (Plasmodium berghei [4])	ED50 (Plasmodium berghei [5])	ED90 (Plasmodium berghei [4])
CC1(C)[C@H](n2cnc3ccccc3c2=O)C(=O)C[C@H]2[C@@H](O)CCCN21	2.8 nM	857	–	–	–	–
CC1(C)[C@@H](n2cnc3ccccc3c2=O)C(=O)C[C@@H]2[C@@H](O)CCCN21	1.6 nM	238	–	–	–	–
CCOC(=O)N1CCC[C@H](O)C1CC(=O)Cn1cnc2ccccc2c1=O (some centres undefined)	4800 nM	>3.5	> 17000 nM	–	–	–
O=C(CC1NCCC[C@@H]1O)Cn1cnccc1=O (some centres undefined)	–	>32	> 19000 nM	–	–	–
O=c1c2ccccc2ncn1C[C@@H]1C[C@@H]2[C@@H](O)CCCN2CO1	–	1027	3800 nM	82 µmol/kg	> 180 µmol/kg	–
COCO[C@H]1CCCN2CO[C@H](Cn3cnc4ccccc4c3=O)C[C@H]12	8.6 nM	291	2500 nM	–	–	–
O=c1c2ccccc2ccn1CC1(O)CC2NCCC[C@@H]2O1 (some centres undefined)	2100 nM	>3	> 6300 nM	–	–	–
O=c1c2ccccc2ncn1C[C@@H]1C[C@@H]2[C@H](O)CCCN2CO1	840 nM	>30	> 25000 nM	–	–	–
O=C(CC1NCCC[C@@H]1O)Cn1ccc2ccccc2c1=O (some centres undefined)	500 nM	>32	> 16000 nM	–	–	–
CNc1ccccc1C(=O)NC1[C@@H](O)C[C@@H]2[C@@H](O)CCCN2C1(C)C (some centres undefined)	600 nM	>28	> 17000 nM	–	–	–
CC1(C)[C@@H](n2cnc3ccccc3c2=O)[C@H](O)C[C@@H]2[C@@H](O)CCCN21	300 nM	283	85000 nM	–	–	–
CC1(C)[C@@H](n2cnc3ccccc3c2=O)[C@@H](O)C[C@@H]2[C@@H](O)CCCN21	400 nM	70	2800 nM	–	–	–
CC1(C)[C@@H](n2cnc3ccccc3c2=O)C(=O)C[C@@H]2[C@@H](O)CCC[N+]21[O-] (some centres undefined)	100 nM	>290	> 29000 nM	–	–	–
CC1(C)[C@H](n2cnc3ccccc3c2=O)[C@H](O)C[C@H]2[C@@H](O)CCCN21	800 nM	>30	> 24000 nM	–	–	–
CC(=O)O[C@H]1CCCN2[C@H]1CC(=O)[C@@H](n1cnc3ccccc3c1=O)C2(C)C	19 nM	368	7000 nM	–	–	–
CC(=O)O[C@H]1CCCN2[C@H]1C[C@@H](OC(C)=O)[C@@H](n1cnc3ccccc3c1=O)C2(C)C	7000 nM	>3	> 21000 nM	–	–	–

Structure (SMILES)	EC50 [1]	Selectivity (FM3A [2])	EC50 (FM3A [3])	ED50 (Plasmodium berghei [4])	ED50 (Plasmodium berghei [5])	ED90 (Plasmodium berghei [4])
CC(=O)O[C@H]1CCCN2[C@H]1C[C@@H](O)[C@@H](n1cnc3ccccc3c1=O)C2(C)C	400 nM	>28	> 11000 nM	–	–	–
CC1(C)[C@H](n2cnc3ccccc3c2=O)[C@@H](O)C[C@H]2[C@@H](O)CCCN21	3400 nM	>28	> 100000 nM	–	–	–
CC1(C)[C@@H](n2cnc3ccccc3c2=O)C(=O)C[C@@H]2C(=O)CCCN21	1.9 nM	>3105	5900 nM	–	–	–
CC(=O)O[C@H]1CCCN2[C@@H]1CC(=O)[C@H](n1cnc3ccccc3c1=O)C2(C)C	3.6 nM	361	1300 nM	–	–	–
CC1(C)[C@@H](N2CNc3ccccc3C2=O)[C@@H](O)C[C@@H]2[C@@H](O)CCCN21	420 nM	>38	> 16000 nM	–	–	–
CC1(C)[C@@H](n2cnc3ccccc3c2=O)C=C[C@@H]2[C@@H](O)CCCN21	4800 nM	>7	> 32000 nM	–	–	–
CC1(C)[C@@H](n2cnc3ccccc3c2=O)CC[C@@H]2[C@@H](O)CCCN21	830 nM	>27	> 22000 nM	–	–	–
COC1=C[C@@H]2[C@@H](O)CCCN2C(C)(C)[C@H]1n1cnc2ccccc2c1=O	1300 nM	>51	> 66000 nM	–	–	–
O=c1c2ccccc2ncn1C[C@@H](O)CC1NCCC[C@@H]1O (some centres undefined)	20 nM	750	–	2.9 µmol/kg	–	22 µM/kg
O=c1ccncn1CC1(O)CC2NCCC[C@@H]2O1 (some centres undefined)	40 nM	175	7000 nM	–	–	–
O=C(CC1NCCCC1=O)Cn1cnc2ccccc2c1=O (centres undefined)	20 nM	500	10000 nM	1.3 µmol/kg	–	6.2 µM/kg
CC(=O)O[C@H]1CCCN(C(C)=O)C1CC(=O)Cn1cnc2ccccc2c1=O (some centres undefined)	910 nM	>32	> 29000 nM	–	–	–
C[C@@H]1CC[C@H]2[C@@H](C)C(=O)O[C@@H]3O[C@@]4(C)CC[C@@H]1[C@]32OO4 [ARTEMISININ]	10 nM	1000	–	–	–	46 µM/kg
CCN(CC)CCCC(C)Nc1ccnc2cc(Cl)ccc12 (centres undefined) [CHLOROQUINE]	18 nM	–	–	4.7 µmol/kg	–	9.4 µM/kg
O=C(C[C@@H]1NCCC[C@H]1O)Cn1cnc2ccccc2c1=O [FEBRIFUGINE]	700 nM	243	–	1 µmol/kg	–	5 µM/kg
O=c1c2ccccc2ncn1CC1(O)C[C@@H]2NCCC[C@@H]2O1 (some centres undefined) [ISOFEBRIFUGINE]	3.4 nM	53	–	211 µmol/kg	–	>267 µM/kg
